As usually defined, the IC50 is the concentration that inhibits the measured activity by half.

In ChEMBL document CHEMBL1154186, “Synthesis, kinase inhibitory potencies, and in vitro antiproliferative evaluation of new Pim kinase inhibitors” (J Med Chem, 2009) one finds Activity and IC50 data, which are given here for 15 compounds.

Assay [1] addresses Serine/threonine-protein kinase pim-3 (Homo sapiens) (UniProt Q86V86). Nature of the assay: Inhibition of Pim-3 assessed as residual enzyme activity at 10 uM relative to untreated control.
Assay [2] has the same target. Nature of the assay: Inhibition of Pim-3 assessed as residual enzyme activity at 1 uM relative to untreated control.
The target in assay [3] is Serine/threonine-protein kinase pim-2 (Homo sapiens) (UniProt Q9P1W9). Nature of the assay: Inhibition of Pim-2 assessed as residual enzyme activity at 10 uM relative to untreated control.
Sequence of Serine/threonine-protein kinase pim-2 (Homo sapiens) (Q9P1W9 whole entry, looked up): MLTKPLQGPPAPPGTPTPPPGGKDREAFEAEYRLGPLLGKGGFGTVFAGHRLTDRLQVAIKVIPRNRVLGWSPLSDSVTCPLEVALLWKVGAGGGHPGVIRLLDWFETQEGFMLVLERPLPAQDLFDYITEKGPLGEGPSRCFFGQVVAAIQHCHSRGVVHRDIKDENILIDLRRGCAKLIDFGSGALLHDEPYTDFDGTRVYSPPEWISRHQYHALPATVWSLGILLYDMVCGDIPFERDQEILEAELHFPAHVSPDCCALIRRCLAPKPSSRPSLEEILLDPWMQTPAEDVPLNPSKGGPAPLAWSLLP
Assay [4] has the same target. Nature of the assay: Inhibition of Pim-2 assessed as residual enzyme activity at 1 uM relative to untreated control.
In assay [5] the target is Serine/threonine-protein kinase pim-1 (Homo sapiens) (UniProt P11309). Nature of the assay: Inhibition of Pim-1 assessed as residual enzyme activity at 1 uM relative to untreated control.
Sequence of Serine/threonine-protein kinase pim-1 (Homo sapiens) (P11309 whole entry, looked up): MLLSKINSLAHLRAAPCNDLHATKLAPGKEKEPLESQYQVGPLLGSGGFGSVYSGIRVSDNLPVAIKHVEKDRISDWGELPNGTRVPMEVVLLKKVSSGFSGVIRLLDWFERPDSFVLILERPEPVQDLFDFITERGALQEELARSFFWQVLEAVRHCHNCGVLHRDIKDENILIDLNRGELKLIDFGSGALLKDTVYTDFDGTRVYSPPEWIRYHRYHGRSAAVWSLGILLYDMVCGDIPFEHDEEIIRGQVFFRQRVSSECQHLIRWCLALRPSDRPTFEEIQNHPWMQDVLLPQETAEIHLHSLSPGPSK
Assay [6] has the same target. Nature of the assay: Inhibition of Pim-1 assessed as residual enzyme activity at 10 uM relative to untreated control.
The test system of another assay is DU-145. Nature of the assay: Antiproliferative activity against human DU145 cells after 48 hrs by resazurin dye reduction assay. Type of assay: functional, cell-based. The following applies: DU-145, 48 h. In short, it runs like this:
(§1)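 Cells (human fibroblast primary culture, or PC3, DU145 or PA1 cancer lines) were kept as monolayers in Glutamax MEM with Earle's salts, 10% FCS, pyruvate, nonessential amino acids and gentamicin, at 37 °C in 5% CO2. 5×10^3 cells/well adhered for 16 h, then had 48 h continuous drug exposure (20 mM DMSO stock). Resazurin 25 µg/mL for 1 h; fluorescence ex 530/em 590 nm. IC50 from blank-corrected concentration–survival curves versus control wells.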
(The colour change of resazurin is a common sign of viable cells or microbes.)

The nature of assay [7]: Antiproliferative activity against human fibroblasts after 48 hrs by resazurin dye reduction assay. Type of assay: cell-based. The following applies: Fibroblast. In short, it runs like this:
as §1

The test system of a further assay is PA-1. Nature of the assay: Antiproliferative activity against human PA1 cells after 48 hrs by resazurin dye reduction assay. In kind it is functional, cell-based. The following applies: PA-1, 48 h. In short, it runs like this:
as §1

Another assay has as its system PC-3. Nature of the assay: Antiproliferative activity against human PC3 cells after 48 hrs by resazurin dye reduction assay. Type of assay: functional, cell-based. The following applies: PC-3, 48 h. In short, it runs like this:
as §1

Turning to `O=Cc1c[nH]c2c1ccc1c3cc(-c4ccccc4)ccc3[nH]c12`, the Activity came to 15% in [1]; 54% in assay [2]; 53% in [3]; 68% in assay [4]; 60% in assay [5]; 16% in assay [6].
On to `O=Cc1c[nH]c2c1ccc1c3cc(-c4ccc(F)cc4F)ccc3[nH]c12`, for which the Activity in [1] came out at 6%; in assay [2] it was 26%; in assay [3], 32%; in assay [4] it was 59%; in assay [5], 39%; in assay [6] it was 6%.
Turning to `O=Cc1c[nH]c2c1ccc1c3cc(-c4ccc(-c5ccccc5)cc4)ccc3[nH]c12`, the Activity was found to be 48% in assay [1]; 77% in [2]; 70% in assay [3]; 67% in assay [4]; 69% in [5]; 39% in assay [6].
`OCCc1c[nH]c2c1ccc1c3ccccc3[nH]c12`: the Activity is 21% in [1]; 72% in [2]; 50% in [3]; 69% in [4]; 90% in assay [5]; 35% in assay [6].
For the compound `CCN(CC)C(=O)/C(=N\O)c1c[nH]c2c1ccc1c3ccccc3[nH]c12`, the Activity in [1] was found to be 21%; in [2], 74%; in assay [3] it was 27%; in assay [4] it was 62%; in [5] it was 80%; in [6], 41%.
Consider `COc1cccc(-c2ccc3[nH]c4c(ccc5c(C=O)c[nH]c54)c3c2)c1`, for which the Activity in [1] amounted to 12%; in assay [2], 46%; in [3] it was 31%; in [4], 65%; in [5] it was 64%; in assay [6] it was 17%.
With `O=Cc1c[nH]c2c1ccc1c3cc(-c4ccc(OC(F)(F)F)cc4)ccc3[nH]c12`, the Activity in assay [1] turned out to be 31%; in assay [2], 77%; in [3], 70%; in [4], 73%; in [5], 68%; in assay [6] it was 29%.
As for `Brc1ccc2[nH]c3c(ccc4cc[nH]c43)c2c1`, the Activity in assay [1] was 8%; in assay [2], 55%; in assay [3], 46%; in assay [4], 67%; in assay [5] it was 69%; in assay [6], 12%.
On to `O=Cc1c[nH]c2c1ccc1c3cc(-c4ccc(F)cc4)ccc3[nH]c12`, for which the Activity in assay [1] came out at 15%; in assay [2], 54%; in [3], 55%; in [4] it was 72%; in assay [5] it was 65%; in [6], 15%.
In the case of `O=Cc1c[nH]c2c1ccc1c3cc(-c4ccc(C(F)(F)F)cc4)ccc3[nH]c12`, the Activity came out at 23% in assay [1]; 70% in assay [2]; 52% in [3]; 49% in [4]; 79% in assay [5]; 28% in assay [6].
Consider `O=C(c1c[nH]c2c1ccc1c3ccccc3[nH]c12)C(F)(F)F`, for which the Activity was 7% in assay [1]; 20% in [2]; 30% in assay [3]; 54% in assay [4]; 61% in assay [5]; 20% in assay [6].
Turning to `O=Cc1c[nH]c2c1ccc1c3cc(Br)ccc3[nH]c12`, the IC50 with DU-145 was 12.2 µM; in assay [7], 11 µM; in the assay with PA-1 it was 2800 nM; in the assay with PC-3 it was 5.9 µM. For the same compound, the Activity is 6% in assay [1]; 11% in assay [2]; 53% in assay [3]; 82% in [4]; 31% in [5]; 6% in assay [6].
For `NC(=O)c1c[nH]c2c1ccc1c3ccccc3[nH]c12`, the Activity in [1] came to 9%; in assay [3], 27%; in assay [6], 9%.
As for `OCc1c[nH]c2c1ccc1c3ccccc3[nH]c12`, the Activity was found to be 18% in assay [1]; 68% in assay [2]; 47% in assay [3]; 46% in [4]; 72% in assay [5]; 28% in [6].
In the case of `O=S(=O)(c1ccccc1)n1ccc2ccc3c4ccccc4[nH]c3c21`, the Activity in assay [1] was determined as 64%; in assay [2] it was 102%; in [3], 62%; in [4], 65%; in assay [5] it was 83%; in assay [6], 61%.
